The target in series [1] is T1, 5-hydroxytryptamine receptor 2B (Homo sapiens, UniProt P41595). Briefly: Displacement of [3H]-LSD from human 5-HT2B receptor expressed in HEK cells after 90 mins by microbeta scintillation counting analysis. Format: cell-based.
Series [2] has as its target T2, 5-hydroxytryptamine receptor 2C (Homo sapiens, UniProt P28335).
T2 sequence (P28335 whole entry): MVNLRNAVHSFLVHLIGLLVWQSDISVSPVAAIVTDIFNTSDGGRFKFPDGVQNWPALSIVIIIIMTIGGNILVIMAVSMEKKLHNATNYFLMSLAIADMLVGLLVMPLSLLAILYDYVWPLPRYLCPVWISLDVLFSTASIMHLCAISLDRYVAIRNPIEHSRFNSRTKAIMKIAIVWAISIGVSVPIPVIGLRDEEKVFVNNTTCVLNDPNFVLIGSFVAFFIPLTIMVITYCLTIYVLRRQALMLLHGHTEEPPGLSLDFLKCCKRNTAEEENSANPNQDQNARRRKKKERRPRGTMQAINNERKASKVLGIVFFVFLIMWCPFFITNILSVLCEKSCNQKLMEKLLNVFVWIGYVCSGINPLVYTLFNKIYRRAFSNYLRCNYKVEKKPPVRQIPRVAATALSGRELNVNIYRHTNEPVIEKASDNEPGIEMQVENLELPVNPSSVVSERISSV
Briefly: Displacement of [3H]-Mesulergine from human 5-HT2C receptor expressed in HEKT cells after 90 mins by microbeta scintillation counting analysis. The class given is cell-based. In general terms: Displacement assays read how much labelled ligand stays bound in the presence of the test substance.

In series [3] the target is T1, 5-hydroxytryptamine receptor 2B. Briefly: Antagonist activity at 5-HT2B receptor (unknown origin) by calcium release assay. Format: functional.
The subject of series [4] is Mus musculus. The series can be described thus: Anticonvulsant activity in mouse assessed as protection against 44 mA current-induced seizure at 100 mg/kg, ip pre-treated 2 to 4 hrs before current challenge by 6 Hz psychomotor seizure test. Format: functional, organism-based. The method, boiled down:
(§1)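 Mice received compound intraperitoneally at 10, 30 and 100 mg/kg. At 0.25, 0.5, 1, 2 and 4 h after dosing, four mice per time point were challenged with 32 or 44 mA for 3 s through corneal electrodes to elicit a partial psychomotor seizure. Data are the number of mice protected over the number tested at each time.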

In series [5] the test system is Mus musculus. Briefly: Anticonvulsant activity in mouse assessed as protection against maximal electroshock-induced seizure at 100 mg/kg, ip pre-treated 0.25 to 4 hrs before electrical stimulation. The class given is functional, organism-based. The method, boiled down: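 Maximal electroshock seizure test in mice, four per condition. Compound was given ip at 10, 30 and 100 mg/kg, and mice were challenged at 0.25, 0.5, 1, 2 and 4 h after treatment. Data are the number protected over the number tested.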
For orientation: Protection in the maximal electroshock model is a classic sign of anticonvulsant action.

For series [6], the system named is Mus musculus. The series can be described thus: Neurotoxicity in mouse assessed as motor impairment at 100 mg/kg, ip after 0.25 to 4 hrs by rotarod test. Conditions: in vivo. The class given is toxicity, organism-based. The method, boiled down:
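Rotarod, four mice per condition after ip dosing (10, 30 or 100 mg/kg). The rod turns at a fixed 6 rpm, and each mouse is observed for 1 min. Falling off three times within that minute scores as minimal motor impairment. Results are the number impaired over the number tested at 0.25–4 h.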

Series [7] has as its system Mus musculus. The series can be described thus: Anticonvulsant activity in mouse assessed as protection against 32/44 mA current-induced seizure at 10 to 100 mg/kg, ip pre-treated 0.25 to 4 hrs before current challenge by 6 Hz psychomotor seizure test. The class given is functional, organism-based. The method, boiled down:
as §1

Series [8] relates to Mus musculus. Briefly: Antinociceptive activity in mouse assessed as tail withdrawal latency at 100 mg/kg, ip by tail flick assay. Format: functional, organism-based. For orientation: Thermal pain tests record how soon the animal reacts.
In series [9] the test system is Mus musculus. The series can be described thus: Antinociceptive activity in mouse assessed as increase in pain response latency at 100 mg/kg, ip by hot plate assay. The class given is functional, organism-based. The method, boiled down:
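Mice acclimatized for 10 min, then were placed on a hot plate held at 55 °C inside a clear open-top enclosure. Latency to hindpaw lick, hindpaw flick or jump was timed manually to the nearest 0.1 s.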

Series [10] concerns the target T1, 5-hydroxytryptamine receptor 2B. The series can be described thus: Agonist activity at 5-HT2B receptor (unknown origin) by calcium release assay. The class given is functional.
The target is the same in series [11]. Briefly: Ratio of IC50 for antagonist activity at 5-HT2B receptor (unknown origin) by calcium release assay to Ki for displacement of [3H]-LSD from human 5-HT2B receptor expressed in baculovirus infected Sf9 cells. Format: functional.
In series [12] the target is T3, 5-hydroxytryptamine receptor 1D (Homo sapiens, UniProt P28221). Briefly: Displacement of [3H]5-CT from human 5-HT1D receptor expressed in HEKT cells after 90 mins by microbeta scintillation counting analysis. Format: cell-based.
Series [13] addresses 5-hydroxytryptamine receptor 1E (Homo sapiens, UniProt P28566). Briefly: Displacement of [3H]5-HT from human 5-HT1E receptor expressed in HEK cells after 90 mins by microbeta scintillation counting analysis. Format: cell-based.
In series [14] the target is T4, 5-hydroxytryptamine receptor 2A (Homo sapiens, UniProt P28223). Briefly: Displacement of [3H]Ketanserin from 5-HT2A (unknown origin) receptor after 90 mins by microbeta scintillation counting analysis.
Series [15] addresses T5, 5-hydroxytryptamine receptor 3A (Homo sapiens, UniProt P46098).
T5 sequence (P46098 whole entry): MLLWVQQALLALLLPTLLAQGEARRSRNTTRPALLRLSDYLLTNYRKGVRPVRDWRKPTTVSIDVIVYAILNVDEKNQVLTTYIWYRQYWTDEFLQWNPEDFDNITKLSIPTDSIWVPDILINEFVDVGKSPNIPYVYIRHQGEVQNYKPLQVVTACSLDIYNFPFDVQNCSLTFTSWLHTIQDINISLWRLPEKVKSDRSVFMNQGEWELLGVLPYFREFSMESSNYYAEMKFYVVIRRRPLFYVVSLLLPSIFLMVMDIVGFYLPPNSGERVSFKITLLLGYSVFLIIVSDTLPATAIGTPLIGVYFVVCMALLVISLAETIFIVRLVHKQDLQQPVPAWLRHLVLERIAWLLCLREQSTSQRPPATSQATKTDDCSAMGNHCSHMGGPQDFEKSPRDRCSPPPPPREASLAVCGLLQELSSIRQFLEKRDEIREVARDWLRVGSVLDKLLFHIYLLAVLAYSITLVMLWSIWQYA
The series can be described thus: Displacement of [3H]-GR65630 from human 5-HT3 receptor expressed in HEKT cells after 90 mins by microbeta scintillation counting analysis. Format: cell-based.

Series [16] deals with 5-hydroxytryptamine receptor 5A (Homo sapiens, UniProt P47898). The series can be described thus: Displacement of [3H]-LSD from human 5-HT5A receptor expressed in Flp-In CHO cells after 90 mins by microbeta scintillation counting analysis. The class given is cell-based.
Series [17] concerns the target 5-hydroxytryptamine receptor 6 (Homo sapiens, UniProt P50406). The series can be described thus: Displacement of [3H]-LSD from human 5-HT6 receptor expressed in HEK cells after 90 mins by microbeta scintillation counting analysis. Format: cell-based.
Series [18] has as its target T6, 5-hydroxytryptamine receptor 7 (Homo sapiens, UniProt P34969). Briefly: Displacement of [3H]-LSD from human 5-HT7A receptor expressed in HEK cells after 90 mins by microbeta scintillation counting analysis. The class given is cell-based.
The target in series [19] is T4, 5-hydroxytryptamine receptor 2A. The series can be described thus: Antagonist activity at 5-HT2A receptor (unknown origin) by calcium release assay. The class given is functional.
Series [20] concerns the target T2, 5-hydroxytryptamine receptor 2C. Briefly: Antagonist activity at 5-HT2C receptor (unknown origin) by calcium release assay. The class given is functional.
The target in series [21] is T6, 5-hydroxytryptamine receptor 7. Briefly: Antagonist activity at 5-HT7A receptor (unknown origin) by Tango assay.
For series [22], the target named is T7, 5-hydroxytryptamine receptor 1A (Homo sapiens, UniProt P08908).
T7 sequence (P08908 whole entry): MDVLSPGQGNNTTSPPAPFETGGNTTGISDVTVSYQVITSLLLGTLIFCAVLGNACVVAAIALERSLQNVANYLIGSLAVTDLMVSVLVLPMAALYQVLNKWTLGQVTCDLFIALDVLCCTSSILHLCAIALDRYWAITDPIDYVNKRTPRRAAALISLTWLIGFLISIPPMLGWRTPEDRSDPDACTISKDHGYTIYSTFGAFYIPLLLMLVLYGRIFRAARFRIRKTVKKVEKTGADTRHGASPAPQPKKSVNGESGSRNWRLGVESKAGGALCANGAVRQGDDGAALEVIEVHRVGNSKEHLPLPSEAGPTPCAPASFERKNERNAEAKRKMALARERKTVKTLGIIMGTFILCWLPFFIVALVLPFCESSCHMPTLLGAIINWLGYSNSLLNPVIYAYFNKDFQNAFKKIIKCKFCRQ
The series can be described thus: Antagonist activity at 5-HT1A receptor (unknown origin) by Tango assay. The class given is functional.

Series [23] deals with T3, 5-hydroxytryptamine receptor 1D. The series can be described thus: Antagonist activity at 5-HT1D receptor (unknown origin) by Tango assay. The class given is functional.
For series [24], the system named is Mus musculus. The series can be described thus: Anticonvulsant activity in ip dosed CF1 mouse assessed as protection against 44 mA current-induced seizure after 15 mins by 6 Hz psychomotor test. Format: functional. The note with it: 0.25 h. The method, boiled down: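 Mice received intraperitoneal doses of 10, 30 or 100 mg/kg. At 1/4, 1/2, 1, 2 and 4 h after dosing, four mice per time point were given 44 mA for 3 s through corneal electrodes to elicit a partial psychomotor seizure. The result is the number of mice protected over the number tested.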

Series [25] relates to Mus musculus. The series can be described thus: Anticonvulsant activity in ip dosed CF1 mouse assessed as protection against 44 mA current-induced seizure after 1 hr by 6 Hz psychomotor test. The class given is functional. The method, boiled down:
as §1

Active and inactive are the calls of the source. The rule behind the calls is not given here.

A word on the Ki: it is a measure of affinity in units of concentration, obtained from inhibition or displacement. A lower Ki goes with higher affinity. For orientation: IC50 means the point on the concentration scale where inhibition reaches its midpoint. As usually defined, the ED50 is the dose at which the effect has come halfway, by size or by number of responders.

T1 sequence (P41595 whole entry): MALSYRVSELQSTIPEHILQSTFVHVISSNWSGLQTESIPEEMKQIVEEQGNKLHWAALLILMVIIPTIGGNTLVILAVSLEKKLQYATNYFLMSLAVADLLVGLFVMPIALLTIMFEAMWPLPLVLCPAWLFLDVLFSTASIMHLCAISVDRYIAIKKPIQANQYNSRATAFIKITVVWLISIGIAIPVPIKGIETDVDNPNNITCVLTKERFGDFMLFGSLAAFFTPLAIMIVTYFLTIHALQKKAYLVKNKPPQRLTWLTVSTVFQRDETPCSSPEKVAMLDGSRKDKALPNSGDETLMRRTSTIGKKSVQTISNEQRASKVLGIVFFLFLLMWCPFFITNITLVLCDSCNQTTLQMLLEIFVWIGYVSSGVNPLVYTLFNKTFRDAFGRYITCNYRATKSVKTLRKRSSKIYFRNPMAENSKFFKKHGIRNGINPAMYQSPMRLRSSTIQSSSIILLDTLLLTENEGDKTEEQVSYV
T6 sequence (P34969 whole entry): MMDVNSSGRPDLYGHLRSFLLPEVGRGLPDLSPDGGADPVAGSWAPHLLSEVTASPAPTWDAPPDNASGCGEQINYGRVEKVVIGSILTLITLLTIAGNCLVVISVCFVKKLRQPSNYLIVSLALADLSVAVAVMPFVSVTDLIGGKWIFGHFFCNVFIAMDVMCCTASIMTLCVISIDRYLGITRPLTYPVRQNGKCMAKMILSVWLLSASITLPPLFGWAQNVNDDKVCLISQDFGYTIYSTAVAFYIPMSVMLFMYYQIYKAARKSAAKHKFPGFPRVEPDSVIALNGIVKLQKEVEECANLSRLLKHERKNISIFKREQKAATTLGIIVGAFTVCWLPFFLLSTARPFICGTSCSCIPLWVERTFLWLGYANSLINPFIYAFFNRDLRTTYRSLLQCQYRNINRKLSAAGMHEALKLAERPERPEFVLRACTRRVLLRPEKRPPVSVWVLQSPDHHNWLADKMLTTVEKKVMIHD
T4 sequence (P28223 whole entry): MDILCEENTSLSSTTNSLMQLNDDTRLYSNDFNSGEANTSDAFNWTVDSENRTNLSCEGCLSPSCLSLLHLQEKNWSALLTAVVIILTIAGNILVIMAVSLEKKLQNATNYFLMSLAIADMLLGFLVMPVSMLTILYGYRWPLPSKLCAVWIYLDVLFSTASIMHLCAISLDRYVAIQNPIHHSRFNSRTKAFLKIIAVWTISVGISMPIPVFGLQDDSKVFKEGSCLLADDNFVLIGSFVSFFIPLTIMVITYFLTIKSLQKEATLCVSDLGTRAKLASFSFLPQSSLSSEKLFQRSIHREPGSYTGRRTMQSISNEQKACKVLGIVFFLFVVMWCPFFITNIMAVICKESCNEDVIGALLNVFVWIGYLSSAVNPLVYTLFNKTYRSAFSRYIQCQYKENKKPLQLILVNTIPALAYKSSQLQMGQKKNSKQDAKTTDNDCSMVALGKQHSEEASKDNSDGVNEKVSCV
T3 sequence (P28221 whole entry): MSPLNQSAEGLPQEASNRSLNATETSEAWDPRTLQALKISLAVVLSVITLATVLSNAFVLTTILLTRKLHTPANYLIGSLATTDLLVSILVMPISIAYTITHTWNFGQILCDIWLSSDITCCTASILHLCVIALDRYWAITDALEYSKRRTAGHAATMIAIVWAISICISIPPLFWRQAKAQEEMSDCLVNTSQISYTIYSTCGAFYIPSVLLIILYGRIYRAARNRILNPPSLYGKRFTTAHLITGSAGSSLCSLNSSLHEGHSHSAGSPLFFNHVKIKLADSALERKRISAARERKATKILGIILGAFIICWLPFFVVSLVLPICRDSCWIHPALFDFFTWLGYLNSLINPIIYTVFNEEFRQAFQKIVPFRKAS
Sequence of 5-hydroxytryptamine receptor 5A (P47898 whole entry): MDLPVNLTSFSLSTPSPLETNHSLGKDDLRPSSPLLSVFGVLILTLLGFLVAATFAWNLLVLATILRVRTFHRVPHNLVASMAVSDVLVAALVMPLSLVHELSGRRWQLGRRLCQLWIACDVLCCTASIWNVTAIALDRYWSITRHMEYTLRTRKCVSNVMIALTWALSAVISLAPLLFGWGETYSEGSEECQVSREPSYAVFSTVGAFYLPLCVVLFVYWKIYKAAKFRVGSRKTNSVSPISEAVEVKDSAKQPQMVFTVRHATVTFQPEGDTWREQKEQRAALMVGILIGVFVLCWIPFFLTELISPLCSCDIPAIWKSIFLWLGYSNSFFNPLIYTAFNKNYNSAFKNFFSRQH
Sequence of 5-hydroxytryptamine receptor 1E (P28566 whole entry): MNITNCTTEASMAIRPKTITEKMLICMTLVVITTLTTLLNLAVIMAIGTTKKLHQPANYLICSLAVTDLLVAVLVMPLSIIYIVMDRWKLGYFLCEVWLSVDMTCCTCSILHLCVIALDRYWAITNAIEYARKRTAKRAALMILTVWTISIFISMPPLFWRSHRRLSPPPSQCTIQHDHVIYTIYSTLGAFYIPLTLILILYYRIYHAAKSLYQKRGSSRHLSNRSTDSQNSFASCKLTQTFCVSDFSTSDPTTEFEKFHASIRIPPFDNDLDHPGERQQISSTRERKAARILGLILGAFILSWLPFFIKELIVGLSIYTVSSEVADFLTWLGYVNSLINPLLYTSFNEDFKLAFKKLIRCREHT
Sequence of 5-hydroxytryptamine receptor 6 (P50406 whole entry): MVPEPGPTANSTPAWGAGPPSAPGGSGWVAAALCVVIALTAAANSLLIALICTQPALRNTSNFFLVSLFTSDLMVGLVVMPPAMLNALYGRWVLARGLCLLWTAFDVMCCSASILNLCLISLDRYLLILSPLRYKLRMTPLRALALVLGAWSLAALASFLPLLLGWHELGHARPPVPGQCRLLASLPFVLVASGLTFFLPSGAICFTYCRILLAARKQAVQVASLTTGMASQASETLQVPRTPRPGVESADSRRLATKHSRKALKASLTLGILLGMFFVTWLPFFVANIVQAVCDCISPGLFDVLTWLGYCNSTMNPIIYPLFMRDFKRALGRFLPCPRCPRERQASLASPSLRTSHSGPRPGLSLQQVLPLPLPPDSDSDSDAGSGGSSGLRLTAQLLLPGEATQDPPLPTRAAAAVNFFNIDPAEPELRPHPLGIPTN

Regarding `C[C@@H]1SC(c2ccccc2O)=N[C@H]1CO`, the results for the Ki in [1] and in series [2] were 130 nM and 1600 nM, respectively. Besides, in series [3], the IC50 came to 18000 nM. In addition, the result in series [4], in [5], in series [8] and in series [10] was inactive. Besides, the Activity result in series [6] is “Non-Toxic”. The result in series [7] and in series [9] was Active. In addition, the Ratio in series [11] was in the range of 50 to 140.
On to `Oc1ccccc1C1=NC(Cc2c[nH]cn2)C(c2ccccc2)S1` (racemic), for which the Ki stood at 100 nM in series [1]; 2200 nM in [12]; 2400 nM in series [13]; 1100 nM in [14]; 770 nM in series [2]; 860 nM in series [15]. For the same compound, the results for the Ki in series [16], in series [17] and in series [18] were 4700 nM, 2200 nM and above 10000 nM, respectively. Besides, the IC50 is 13000 nM in series [19]; 3800 nM in [3]; above 10000 nM in [20]; above 10000 nM in series [21]; above 10000 nM in series [22]; above 10000 nM in series [23].
`CCC1(C)CC(=O)NC1=O` (stereo not drawn) [ETHOSUXIMIDE]: in series [24], the 50% effective dose (ED50) was above 600 mg/kg.
With `CCCC(CCC)C(=O)O` [VALPROIC ACID], the ED50 in series [25] is 310 mg/kg.

These data come from ChEMBL document CHEMBL4190286, “Modulating the Serotonin Receptor Spectrum of Pulicatin Natural Products” (J Nat Prod, 2017).
